Experimental data taken from ChEMBL document CHEMBL4251558, “Synthesis and preliminary antiproliferative activity of new pteridin-7(8H)-one derivatives” (Eur J Med Chem, 2018).
Activity calls are given as the source filed them. The rule behind the calls is not given here.

Tests used:
MGC-803 = assay: Antiproliferative activity against human MGC803 cells assessed as decrease in cell viability after 48 hrs by MTT assay; assay type: functional, cell-based; conditions: MGC-803, 48 h
Method in brief: (§1)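 Cells in exponential growth seeded at 3000 per well and allowed 24 h. Medium then replaced with fresh medium holding a range of compound concentrations, followed by 48 h incubation. Viability read by MTT at 570 nm. IC50 is the concentration giving 50% inhibition of proliferation, reported as mean ± SD of three independent experiments.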

MKN-45 [1] = assay: Antiproliferative activity against human MKN45 cells assessed as decrease in cell viability after 48 hrs by MTT assay; assay type: functional, cell-based; conditions: MKN-45, 48 h; method in brief: as §1
ECa-109 cell line = assay: Antiproliferative activity against human EC109 cells assessed as decrease in cell viability after 48 hrs by MTT assay; assay type: functional, cell-based; conditions: ECa-109, 48 h; method in brief: as §1
NCI-H1650 = assay: Antiproliferative activity against human NCI-H1650 cells assessed as decrease in cell viability after 48 hrs by MTT assay; assay type: functional, cell-based; conditions: NCI-H1650, 48 h; method in brief: as §1
MKN-45 [2] = assay: Induction of apoptosis in human MKN45 cells assessed as formation of apoptotic bodies at 4 to 8 uM after 24 hrs by Hoechst 33258 staining-based fluorescence microscopic method; assay type: functional, cell-based
MKN-45 [3] = assay: Cell cycle arrest in human MKN45 cells assessed as accumulation at S phase at 2 uM after 24 hrs by propidium iodide staining-based flow cytometric method (reference value: 24.9%); assay type: functional
Method in brief: (§2)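 MKN-45 cells exposed to compound at 0, 2, 4 or 8 µM for 24 h. Cells then fixed and stained with PI, and DNA content analysed by flow cytometry to give phase distribution. Run three times; a representative experiment is shown.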

MKN-45 [4] = assay: Induction of apoptosis in human MKN45 cells assessed as early apoptotic cells at 8 uM after 24 hrs by Annexin V-FITC/propidium iodide staining-based flow-cytometric method (reference value: 1.31%); assay type: functional
MKN-45 [5] = assay: Induction of apoptosis in human MKN45 cells after 24 hrs by Annexin V-FITC/propidium iodide staining-based flow-cytometric method; assay type: functional, cell-based
MKN-45 [6] = assay: Cell cycle arrest in human MKN45 cells assessed as accumulation at G1 phase at 4 uM after 24 hrs by propidium iodide staining-based flow cytometric method (reference value: 58.2%); assay type: functional; method in brief: as §2
MKN-45 [7] = assay: Induction of apoptosis in human MKN45 cells assessed as cleavage of caspases-3 after 24 hrs by Western blot method; assay type: functional, cell-based
Method in brief: (§3)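 MKN-45 cells treated with a range of concentrations for 24 h. Cells lysed in RIPA buffer with protease inhibitors, and protein measured by BCA assay. Lysates run on SDS-PAGE and transferred to nitrocellulose. Membranes blocked in 5% skim milk for 2 h at RT, incubated with primary antibodies overnight at 4 °C, then secondary antibody (1:5000) for 2 h at RT. Detection by ECL on film.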

MKN-45 [8] = assay: Induction of apoptosis in human MKN45 cells assessed as viable cells at 8 uM after 24 hrs by Annexin V-FITC/propidium iodide staining-based flow-cytometric method (reference value: 90.8%); assay type: functional; conditions: MKN-45, 24 h, read-out: Activity
MKN-45 [9] = assay: Induction of apoptosis in human MKN45 cells assessed as late apoptotic cells at 4 uM after 24 hrs by Annexin V-FITC/propidium iodide staining-based flow-cytometric method (reference value: 3.99%); assay type: functional
MKN-45 [10] = assay: Cell cycle arrest in human MKN45 cells assessed as accumulation at S phase at 4 uM after 24 hrs by propidium iodide staining-based flow cytometric method (reference value: 24.9%); assay type: functional; method in brief: as §2
MKN-45 [11] = assay: Cell cycle arrest in human MKN45 cells assessed as accumulation at G1 phase at 2 uM after 24 hrs by propidium iodide staining-based flow cytometric method (reference value: 58.2%); assay type: functional; method in brief: as §2
MKN-45 [12] = assay: Induction of apoptosis in human MKN45 cells assessed as necrotic cells at 4 uM after 24 hrs by Annexin V-FITC/propidium iodide staining-based flow-cytometric method (reference value: 3.86%); assay type: functional
MKN-45 [13] = assay: Cell cycle arrest in human MKN45 cells assessed as accumulation at G2/M phase at 8 uM after 24 hrs by propidium iodide staining-based flow cytometric method (reference value: 1.62%); assay type: functional; method in brief: as §2
MKN-45 [14] = assay: Cell cycle arrest in human MKN45 cells assessed as accumulation at S phase at 8 uM after 24 hrs by propidium iodide staining-based flow cytometric method (reference value: 24.9%); assay type: functional; method in brief: as §2
MKN-45 [15] = assay: Cell cycle arrest in human MKN45 cells assessed as accumulation at G2/M phase at 4 uM after 24 hrs by propidium iodide staining-based flow cytometric method (reference value: 1.62%); assay type: functional; method in brief: as §2
MKN-45 [16] = assay: Induction of apoptosis in human MKN45 cells assessed as viable cells at 4 uM after 24 hrs by Annexin V-FITC/propidium iodide staining-based flow-cytometric method (reference value: 90.8%); assay type: functional; conditions: MKN-45, 24 h, read-out: Activity
MKN-45 [17] = assay: Cell cycle arrest in human MKN45 cells assessed as accumulation at G1 phase at 8 uM after 24 hrs by propidium iodide staining-based flow cytometric method (reference value: 58.2%); assay type: functional; method in brief: as §2
MKN-45 [18] = assay: Induction of apoptosis in human MKN45 cells assessed as necrotic cells at 8 uM after 24 hrs by Annexin V-FITC/propidium iodide staining-based flow-cytometric method (reference value: 3.86%); assay type: functional
MKN-45 [19] = assay: Induction of apoptosis in human MKN45 cells assessed as viable cells at 2 uM after 24 hrs by Annexin V-FITC/propidium iodide staining-based flow-cytometric method (reference value: 90.8%); assay type: functional; conditions: MKN-45, 24 h, read-out: Activity
MKN-45 [20] = assay: Induction of apoptosis in human MKN45 cells assessed as early apoptotic cells at 4 uM after 24 hrs by Annexin V-FITC/propidium iodide staining-based flow-cytometric method (reference value: 1.31%); assay type: functional
MKN-45 [21] = assay: Induction of apoptosis in human MKN45 cells assessed as chromatin shrinkage at 4 to 8 uM after 24 hrs by Hoechst 33258 staining-based fluorescence microscopic method; assay type: functional, cell-based
MKN-45 [22] = assay: Induction of apoptosis in human MKN45 cells assessed as cell rounding at 4 to 8 uM after 24 hrs by Hoechst 33258 staining-based fluorescence microscopic method; assay type: functional
MKN-45 [23] = assay: Cell cycle arrest in human MKN45 cells assessed as accumulation at G2/M phase after 24 hrs by propidium iodide staining-based flow cytometric method; assay type: functional; method in brief: as §2
MKN-45 [24] = assay: Cell cycle arrest in human MKN45 cells assessed as accumulation at G2/M phase at 2 uM after 24 hrs by propidium iodide staining-based flow cytometric method (reference value: 1.62%); assay type: functional; method in brief: as §2
MKN-45 [25] = assay: Induction of apoptosis in human MKN45 cells assessed as downregulation of Bcl-2 expression at 4 to 16 uM after 24 hrs by Western blot method; assay type: functional, cell-based; method in brief: as §3
MKN-45 [26] = assay: Induction of apoptosis in human MKN45 cells assessed as cleavage of caspases-9 after 24 hrs by Western blot method; assay type: functional, cell-based; method in brief: as §3
MKN-45 [27] = assay: Induction of apoptosis in human MKN45 cells assessed as late apoptotic cells at 2 uM after 24 hrs by Annexin V-FITC/propidium iodide staining-based flow-cytometric method (reference value: 3.99%); assay type: functional
MKN-45 [28] = assay: Induction of apoptosis in human MKN45 cells assessed as late apoptotic cells at 8 uM after 24 hrs by Annexin V-FITC/propidium iodide staining-based flow-cytometric method (reference value: 3.99%); assay type: functional
MKN-45 [29] = assay: Induction of apoptosis in human MKN45 cells assessed as necrotic cells at 2 uM after 24 hrs by Annexin V-FITC/propidium iodide staining-based flow-cytometric method (reference value: 3.86%); assay type: functional
MKN-45 [30] = assay: Induction of apoptosis in human MKN45 cells assessed as early apoptotic cells at 2 uM after 24 hrs by Annexin V-FITC/propidium iodide staining-based flow-cytometric method (reference value: 1.31%); assay type: functional
MKN-45 [31] = assay: Induction of apoptosis in human MKN45 cells assessed as upregulation of Bax expression after 24 hrs by Western blot method; assay type: functional, cell-based; method in brief: as §3

CCCSc1nc(NCc2ccccc2)c2ncc(=O)n(Cc3ccccc3)c2n1
IC50 (MGC-803): 46.6 µM | IC50 (MKN-45 [1]): > 64 µM | IC50 (ECa-109 cell line): > 64 µM | IC50 (NCI-H1650): > 64 µM

Cc1nc(N2CCN(C)CC2)c2ncc(=O)n(Cc3ccccc3)c2n1
IC50 (MGC-803): > 64 µM | IC50 (MKN-45 [1]): > 64 µM | IC50 (ECa-109 cell line): 39 µM | IC50 (NCI-H1650): > 64 µM

CCCSc1nc(N2CCN(C)CC2)c2ncc(=O)n(Cc3cccs3)c2n1
IC50 (MGC-803): 16.4 µM | IC50 (MKN-45 [1]): 11.3 µM | IC50 (ECa-109 cell line): 19.7 µM | IC50 (NCI-H1650): > 64 µM

CCCSc1nc(N2CCN(C)CC2)c2ncc(=O)n(Cc3ccccc3)c2n1
Activity (MKN-45 [2]): Active | IC50 (MGC-803): 7.01 µM | Activity (MKN-45 [3]): 20.2% | Activity (MKN-45 [4]): 7.77% | Activity (MKN-45 [5]): Dose-dependent effect | Activity (MKN-45 [6]): 16.2% | IC50 (MKN-45 [1]): 4.32 µM | Activity (MKN-45 [7]): Dose-dependent effect | viability at 8 µM (MKN-45 [8]): 66.8% | Activity (MKN-45 [9]): 16% | Activity (MKN-45 [10]): 24% | Activity (MKN-45 [11]): 42.2% | Activity (MKN-45 [12]): 1.02% | Activity (MKN-45 [13]): 40.8% | Activity (MKN-45 [14]): 25.7% | Activity (MKN-45 [15]): 29.2% | IC50 (ECa-109 cell line): 9.85 µM | viability at 4 µM (MKN-45 [16]): 73% | Activity (MKN-45 [17]): 6.91% | Activity (MKN-45 [18]): 2.34% | viability at 2 µM (MKN-45 [19]): 71.4% | IC50 (NCI-H1650): 9.92 µM | Activity (MKN-45 [20]): 9.91% | Activity (MKN-45 [21]): Active | Activity (MKN-45 [22]): Active | Activity (MKN-45 [23]): Dose-dependent effect | Activity (MKN-45 [24]): 16.6% | Activity (MKN-45 [25]): Active | Activity (MKN-45 [26]): Dose-dependent effect | Activity (MKN-45 [27]): 11.3% | Activity (MKN-45 [28]): 23.1% | Activity (MKN-45 [29]): 1.62% | Activity (MKN-45 [30]): 15.7% | Activity (MKN-45 [31]): Dose-dependent effect

CCCSc1nc(N2CCSCC2)c2ncc(=O)n(Cc3ccccc3)c2n1
IC50 (MGC-803): 34.7 µM | IC50 (MKN-45 [1]): > 64 µM | IC50 (ECa-109 cell line): > 64 µM | IC50 (NCI-H1650): 54.8 µM

CN1CCN(c2ncnc3c2ncc(=O)n3Cc2ccccc2)CC1
IC50 (MGC-803): > 64 µM | IC50 (MKN-45 [1]): > 64 µM | IC50 (ECa-109 cell line): 41.7 µM | IC50 (NCI-H1650): > 64 µM

CCCSc1nc(NCC2CCCCC2)c2ncc(=O)n(Cc3ccccc3)c2n1
IC50 (MGC-803): 30.4 µM | IC50 (MKN-45 [1]): 21 µM | IC50 (ECa-109 cell line): 36 µM | IC50 (NCI-H1650): > 64 µM

CCCSc1nc(N2CCN(C)CC2)c2ncc(=O)n(Cc3ccco3)c2n1
IC50 (MGC-803): > 64 µM | IC50 (MKN-45 [1]): 11.6 µM | IC50 (ECa-109 cell line): 24 µM | IC50 (NCI-H1650): 54.9 µM

CCCSc1nc(Nc2ccccc2OC)c2ncc(=O)n(Cc3ccccc3)c2n1
IC50 (MGC-803): 19.4 µM | IC50 (MKN-45 [1]): 14.7 µM | IC50 (ECa-109 cell line): > 64 µM | IC50 (NCI-H1650): 51.8 µM
